Experiments:
[1] = molecular target: T1, Alpha-amylase 1A (Homo sapiens) (UniProt P0DUB6); experiment: (§1) Inhibition of human salivary alpha-amylase; conditions: concentration not given here
T1 sequence (whole entry): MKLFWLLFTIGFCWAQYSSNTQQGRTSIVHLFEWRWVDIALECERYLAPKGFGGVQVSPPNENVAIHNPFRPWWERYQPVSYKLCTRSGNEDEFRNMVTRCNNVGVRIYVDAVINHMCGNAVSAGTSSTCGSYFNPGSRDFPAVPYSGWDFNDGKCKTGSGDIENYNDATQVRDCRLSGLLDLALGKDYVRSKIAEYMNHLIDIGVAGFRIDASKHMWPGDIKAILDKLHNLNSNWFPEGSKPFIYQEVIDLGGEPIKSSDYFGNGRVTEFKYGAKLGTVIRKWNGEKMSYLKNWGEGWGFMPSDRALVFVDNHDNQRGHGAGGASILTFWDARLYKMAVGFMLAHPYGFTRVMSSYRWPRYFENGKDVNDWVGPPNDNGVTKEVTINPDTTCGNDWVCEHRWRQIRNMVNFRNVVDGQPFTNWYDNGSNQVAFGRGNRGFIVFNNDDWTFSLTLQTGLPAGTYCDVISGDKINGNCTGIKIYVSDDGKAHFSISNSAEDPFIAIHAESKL
How it was run: (§2)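 Human salivary α-amylase (type IX-A), diluted in water on the day of use, preincubated 30 min with test compound in 50 mM NaH2PO4/50 mM NaCl/0.5 mM CaCl2/0.1% BSA, pH 6.0 (DMSO stocks). Reducing sugar by Nelson-Somogyi, A540; IC50 and maximum % inhibition.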

Alpha-amylase 1A = molecular target: T2, Alpha-amylase 1A (Homo sapiens, UniProt P0DUB6); experiment: as §1; how it was run: as §2
T2 sequence (P0DUB6 whole entry): T1 sequence (whole entry)

Compound | inhibition [1] [%] | IC50 (Alpha-amylase 1A) [µM]
O=c1c(-c2ccc(O)cc2)coc2cc(O)ccc12 | 23.3 | 
COc1cc(-c2oc3cc(O)cc(O)c3c(=O)c2O)ccc1O | 35.4 | 
O=C1C[C@@H](c2ccc(O)cc2)Oc2cc(O)cc(O)c21 | 26.8 | 
Oc1cc(O)c2c(c1)O[C@H](c1ccc(O)c(O)c1)[C@@H](O)C2 | 13.1 | 
O=c1c(O)c(-c2ccc(O)cc2)oc2cc(O)cc(O)c12 | 34.5 | 
O=c1cc(-c2ccc(O)c(O)c2)oc2cc(O)cc(O)c12 [LUTEOLIN] | 88.8 | 18.4
COc1ccc(-c2cc(=O)c3c(O)cc(O)cc3o2)cc1O | 19.2 | 
O=c1c(O)c(-c2ccc(O)c(O)c2)oc2cc(O)cc(O)c12 [QUERCETIN] | 82.1 | 21.4
COc1ccc(-c2cc(=O)c3c(O)cc(O)cc3o2)cc1 | 14.1 | 
COc1cc(O)c2c(=O)c(O)c(-c3ccc(O)c(O)c3)oc2c1 | 8.1 | 
O=c1cc(-c2ccc(O)cc2)oc2cc(O)c(O)c(O)c12 [SCUTELLAREIN] | 98.4 | 9.64
O=c1c(-c2ccc(O)cc2)coc2cc(O)cc(O)c12 | 25.1 | 
O=c1c(O)c(-c2ccc(O)c(O)c2)oc2cc(O)ccc12 [FISETIN] | 85.6 | 19.6
Oc1cc(O)c2c(c1)O[C@H](c1ccc(O)c(O)c1)[C@H](O)C2 | 10.3 | 
COc1cc(O)c2c(=O)cc(-c3ccc(O)cc3)oc2c1 | 17.5 | 
COc1ccc([C@@H]2CC(=O)c3c(O)cc(O)cc3O2)cc1O | 39.8 | 
O=c1c(O)c(-c2cc(O)c(O)c(O)c2)oc2cc(O)cc(O)c12 [MYRICETIN] | 79 | 30.2
O=c1c(O)c(-c2ccc(O)c(O)c2)oc2cc(O)c(O)c(O)c12 [QUERCETAGETIN] | 97.6 | 10.2
C[C@H]1O[C@H](O[C@H]2[C@H](O)[C@@H](O)[C@@H](O[C@H]3[C@H](O)[C@@H](O)[C@H](O)O[C@@H]3CO)O[C@@H]2CO)[C@H](O)[C@@H](O)[C@@H]1N[C@H]1C=C(CO)[C@@H](O)[C@H](O)[C@H]1O | 99.2 | 
